Experimental data from ChEMBL document CHEMBL5107962, “Covalent sortase A inhibitor ML346 prevents Staphylococcus aureus infection of Galleria mellonella” (RSC Med Chem, 2022).
Active and inactive are the calls of the source. No cut-off for these calls is given here.

Experiments:
[1] = molecular target: T1, Cathepsin B (Homo sapiens, UniProt P07858); assay: Inhibition of cathepsin B (unknown origin) using Cbz-Phe-Arg-AMC as substrate preincubated for 5 mins followed by substrate addition and measured after 10 mins by fluorometric assay
Outline: (§1)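 Cathepsin B solution (0.2 ng/µL) or cathepsin L solution (0.02 ng/µL) preincubated with compound at 40 °C for 5 min. Equal volume of pre-warmed Cbz-Phe-Arg-AMC solution added (40 µM for B, 80 µM for L). AMC fluorescence (ex 380/em 460 nm) read continuously for 10 min. Triplicates, two independent experiments, mean ± SEM.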

[2] = molecular target: T2, Procathepsin L (Homo sapiens, UniProt P07711); assay: Inhibition of cathepsin L (unknown origin) using Cbz-Phe-Arg-AMC as substrate preincubated for 5 mins followed by substrate addition and measured after 10 mins by fluorometric assay; outline: as §1
Target sequence in this assay (P07711 whole entry): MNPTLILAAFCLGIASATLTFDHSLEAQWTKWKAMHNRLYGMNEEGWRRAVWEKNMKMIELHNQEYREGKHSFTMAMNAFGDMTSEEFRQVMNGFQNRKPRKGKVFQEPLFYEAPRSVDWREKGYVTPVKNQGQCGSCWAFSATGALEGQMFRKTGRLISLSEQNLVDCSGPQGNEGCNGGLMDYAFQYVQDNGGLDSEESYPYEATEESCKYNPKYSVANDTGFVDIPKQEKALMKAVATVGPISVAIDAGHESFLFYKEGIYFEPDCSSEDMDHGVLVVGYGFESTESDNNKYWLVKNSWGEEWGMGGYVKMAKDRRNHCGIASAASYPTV

[3] = molecular target: T1, Cathepsin B; settings: dose 6.25 nM, time 15.0 min
[4] = molecular target: T2, Procathepsin L; settings: dose 6.25 nM, time 15.0 min
Target sequence in this assay (P07711 114-333 limits assumed): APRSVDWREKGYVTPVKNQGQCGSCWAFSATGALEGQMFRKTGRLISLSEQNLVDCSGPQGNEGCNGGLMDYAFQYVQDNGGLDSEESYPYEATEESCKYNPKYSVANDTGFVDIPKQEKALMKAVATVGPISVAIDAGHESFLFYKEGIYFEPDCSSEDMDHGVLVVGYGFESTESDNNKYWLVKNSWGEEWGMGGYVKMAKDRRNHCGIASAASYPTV

Question: CC(C)C[C@H](NC(=O)[C@H]1O[C@@H]1C(=O)O)C(=O)NCCCCN=C(N)N [E-64] was tested. Which IC50 [1] did it give?
Answer: The IC50 was 4.6 nM.

Question: And the IC50 [2]?
Answer: The IC50 was 2.3 nM.

Question: What about the inhibition [3] of the same compound?
Answer: Its inhibition is “Active”.

Question: And the inhibition [4]?
Answer: The inhibition was “Active”.
